Experimental data from ChEMBL document CHEMBL1909601, “Synthesis and structure-activity relationship studies of dihydronaphthyridinediones as a novel structural class of potent and selective PDE7 inhibitors” (Bioorg Med Chem Lett, 2011).

Columns and labels:
[1] = molecular target: High affinity 3',5'-cyclic-AMP phosphodiesterase 7A (Homo sapiens, UniProt Q13946); assay: Inhibition of human recombinant PDE7A1 expressed in baculovirus infected insect Sf21 cells after 30 mins by scintillation proximity assay
How it was run: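 Full-length human recombinant PDE7A1 produced in baculovirus-infected Sf21 cells. SPA read-out with [3H]-cAMP at 20 nM in 80 mM Tris/10 mM MgSO4, pH 7.4. Reaction run 30 min at 37 °C before bead addition and scintillation counting. Background measured without enzyme. IC50 derived.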

[2] = molecular target: 3',5'-cyclic-AMP phosphodiesterase 4A (Homo sapiens, UniProt P27815); assay: Inhibition of human recombinant PDE4A4 expressed in baculovirus infected insect Sf21 cells after 30 mins by scintillation proximity assay
How it was run: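 Full-length human recombinant enzyme expressed in baculovirus-infected Sf21 cells. Scintillation proximity assay with 500 nM [3H]-cAMP substrate in 80 mM Tris/10 mM MgSO4, pH 7.4. Incubated 30 min at 37 °C, then SPA beads added and plates counted. Background taken in presence of 10 µM rolipram. IC50 reported.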

Chain of High affinity 3',5'-cyclic-AMP phosphodiesterase 7A (Q13946 whole entry): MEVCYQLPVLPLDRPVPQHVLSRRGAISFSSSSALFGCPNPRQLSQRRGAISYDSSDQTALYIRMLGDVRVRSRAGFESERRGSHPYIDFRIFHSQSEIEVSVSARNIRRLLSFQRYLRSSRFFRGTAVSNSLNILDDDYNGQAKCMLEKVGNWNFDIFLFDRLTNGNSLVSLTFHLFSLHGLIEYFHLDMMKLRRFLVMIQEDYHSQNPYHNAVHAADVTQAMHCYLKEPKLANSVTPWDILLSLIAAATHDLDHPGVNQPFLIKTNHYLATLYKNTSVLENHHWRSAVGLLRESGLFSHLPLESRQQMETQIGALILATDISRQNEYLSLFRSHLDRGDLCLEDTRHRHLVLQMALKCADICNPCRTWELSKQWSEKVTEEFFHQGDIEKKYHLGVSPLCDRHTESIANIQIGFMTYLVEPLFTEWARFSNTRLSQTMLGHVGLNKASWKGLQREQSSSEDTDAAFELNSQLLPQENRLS
Chain of 3',5'-cyclic-AMP phosphodiesterase 4A (P27815 whole entry): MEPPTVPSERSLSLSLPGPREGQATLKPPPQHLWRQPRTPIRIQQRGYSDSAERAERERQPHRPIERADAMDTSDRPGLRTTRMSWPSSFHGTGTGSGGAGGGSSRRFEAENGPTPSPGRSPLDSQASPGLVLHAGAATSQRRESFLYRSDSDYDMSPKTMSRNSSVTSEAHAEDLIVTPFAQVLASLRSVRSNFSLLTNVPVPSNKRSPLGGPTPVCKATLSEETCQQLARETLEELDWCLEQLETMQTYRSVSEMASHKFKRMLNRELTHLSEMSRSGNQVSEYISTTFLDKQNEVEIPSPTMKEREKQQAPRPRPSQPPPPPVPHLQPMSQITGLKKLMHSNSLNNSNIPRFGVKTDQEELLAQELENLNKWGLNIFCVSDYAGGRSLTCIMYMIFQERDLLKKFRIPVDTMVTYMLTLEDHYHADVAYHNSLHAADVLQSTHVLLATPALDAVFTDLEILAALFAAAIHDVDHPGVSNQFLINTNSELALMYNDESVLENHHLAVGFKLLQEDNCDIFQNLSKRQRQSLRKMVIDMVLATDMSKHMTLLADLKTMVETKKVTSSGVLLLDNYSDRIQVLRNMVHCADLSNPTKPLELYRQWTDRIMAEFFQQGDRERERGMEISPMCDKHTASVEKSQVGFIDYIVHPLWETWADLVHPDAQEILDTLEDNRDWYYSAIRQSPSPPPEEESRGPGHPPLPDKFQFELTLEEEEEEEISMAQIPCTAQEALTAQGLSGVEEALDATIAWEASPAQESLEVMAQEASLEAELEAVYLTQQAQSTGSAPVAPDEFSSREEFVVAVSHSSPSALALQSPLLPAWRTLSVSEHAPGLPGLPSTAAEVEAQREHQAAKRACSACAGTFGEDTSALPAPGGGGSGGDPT

| SMILES | IC50 [1] [nM] | IC50 [2] [nM] |
| --- | --- | --- |
| O=C(Nc1ccc(N2CCOCC2)cc1)c1cn(Cc2cc(F)cc(F)c2)c2ccc(=O)[nH]c2c1=O | > 1000 | > 1000 |
| CS(=O)(=O)c1ccc(NC(=O)c2cn(Cc3c(F)cccc3F)c3ccc(=O)[nH]c3c2=O)cc1 | 27 | > 1000 |
| O=C(Nc1ccc(S(=O)(=O)Nc2nccs2)cc1)c1cn(Cc2c(F)cccc2F)c2ccc(=O)[nH]c2c1=O | 25 | 481 |
| O=C(Nc1ccc(N2CCOCC2)cc1)c1cn(Cc2ccccc2C(F)(F)F)c2ccc(=O)[nH]c2c1=O | > 1000 | > 1000 |
| O=C(Nc1ccc(N2CCCCC2)cc1)c1cn(Cc2c(F)cccc2F)c2ccc(=O)[nH]c2c1=O | 124 | > 1000 |
| NS(=O)(=O)c1ccc(NC(=O)c2cn(Cc3c(F)cccc3F)c3ccc(=O)[nH]c3c2=O)cc1 | 34 | 458 |
| NC(=O)c1ccc(NC(=O)c2cn(Cc3c(F)cccc3F)c3ccc(=O)[nH]c3c2=O)cc1 | 49 | 201 |
| O=C(Nc1ccc(N2CCOCC2)cc1)c1cn(Cc2c(Cl)cccc2Cl)c2ccc(=O)[nH]c2c1=O | 165 | > 1000 |
| O=C(Nc1c(F)cccc1F)c1cn(Cc2c(F)cccc2F)c2ccc(=O)[nH]c2c1=O | > 1000 | 219 |
| COc1ccc(NC(=O)c2cn(Cc3c(F)cccc3F)c3ccc(=O)[nH]c3c2=O)cc1 | 151 | > 1000 |
| O=C(Nc1ccc(N2CCOCC2)cc1)c1cn(Cc2c(F)cccc2F)c2ccc(=O)[nH]c2c1=O | 22 | 506 |
| CNC(=O)c1ccc(NC(=O)c2cn(Cc3c(F)cccc3Cl)c3ccc(=O)[nH]c3c2=O)cc1 | 18 | 156 |
| COc1ccc(NC(=O)c2cn(Cc3c(F)cccc3Cl)c3ccc(=O)[nH]c3c2=O)cc1Cl | 34 | > 1000 |
| COc1cc(NC(=O)c2cn(Cc3ccc(F)cc3)c3ccc(=O)[nH]c3c2=O)cc(OC)c1OC | 868 | > 1000 |
| O=C(Nc1ccc(OC(F)(F)F)cc1)c1cn(Cc2c(F)cccc2F)c2ccc(=O)[nH]c2c1=O | 90 | > 1000 |
| O=C(Nc1ccc(N2CCOCC2)cc1)c1cn(Cc2c(F)c(F)cc(F)c2F)c2ccc(=O)[nH]c2c1=O | 317 | 3560 |
| COc1cc(NC(=O)c2cn(Cc3ccccc3)c3ccc(=O)[nH]c3c2=O)cc(OC)c1OC | 686 | > 1000 |
| COc1cc(NC(=O)c2cn(Cc3c(F)cccc3F)c3ccc(=O)[nH]c3c2=O)cc(OC)c1OC | 18 | 516 |
| O=C(Nc1ccc(N2CCOCC2)cc1)c1cn(Cc2ccccc2)c2ccc(=O)[nH]c2c1=O | 712 | > 1000 |
| O=C(Nc1ccc(C(F)(F)F)cc1)c1cn(Cc2c(F)cccc2F)c2ccc(=O)[nH]c2c1=O | 300 | > 1000 |
| CNc1ccc(NC(=O)c2cn(Cc3c(F)cccc3F)c3ccc(=O)[nH]c3c2=O)cc1 | 82 | 994 |
| COc1cc(NC(=O)c2cn(Cc3ccccc3F)c3ccc(=O)[nH]c3c2=O)cc(OC)c1OC | 206 | > 1000 |
| COc1cc(NC(=O)c2cn(Cc3c(Cl)cccc3Cl)c3ccc(=O)[nH]c3c2=O)cc(OC)c1OC | 88 | 979 |
| COc1cc(NC(=O)c2cn(Cc3ccccc3Br)c3ccc(=O)[nH]c3c2=O)cc(OC)c1OC | > 1000 | > 1000 |
| CC(=O)c1ccc(NC(=O)c2cn(Cc3c(F)cccc3F)c3ccc(=O)[nH]c3c2=O)cc1 | 29 | > 1000 |
| O=C(Nc1ccc(N2CCOCC2)cc1)c1cn(Cc2ccccc2Cl)c2ccc(=O)[nH]c2c1=O | 767 | > 1000 |
| O=C(Nc1ccccc1)c1cn(Cc2c(F)cccc2F)c2ccc(=O)[nH]c2c1=O | 94 | 1330 |
| CN(C)c1ccc(NC(=O)c2cn(Cc3c(F)cccc3F)c3ccc(=O)[nH]c3c2=O)cc1 | 66 | 471 |
| N#Cc1cccc(NC(=O)c2cn(Cc3c(F)cccc3F)c3ccc(=O)[nH]c3c2=O)c1 | 1070 | > 1000 |
